Reference: ChEMBL document CHEMBL1833887, “Synthesis and evaluation of 7-substituted 4-aminoquinoline analogues for antimalarial activity” (J Med Chem, 2011)
Converted amounts (≈) assume the structure as drawn.

What was measured:
[1] = tested on: Plasmodium falciparum; assay: Antimalarial activity against chloroquine-sensitive Plasmodium falciparum 3D7 infected in human erythrocytes assessed as reduction in parasitemia after 72 hrs by spectrophotometry; assay type: functional, organism-based; conditions: 3D7, 72 h
[2] = tested on: HepG2; assay: Cytotoxicity against human HepG2 cells assessed as intracellular ATP level after 72 hrs by Celltiter-Glo luminescent assay; assay type: cell-based; conditions: HepG2, 72 h
[3] = tested on: Plasmodium falciparum; assay: Ratio of EC50 for chloroquine-resistant Plasmodium falciparum K1 infected in human erythrocytes to EC50 for chloroquine-sensitive Plasmodium falciparum 3D7 infected in human erythrocytes; assay type: functional
[4] = Ratio of EC50 for human HepG2 cells to EC50 for Plasmodium falciparum 3D7 infected in human erythrocytes
[5] = Permeability of the compound at pH 7.4 after 30 mins by PAMPA; assay type: ADME; conditions: read-out: permeability
Procedure, shortened: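 PAMPA at pH 7.4. A 10 mM DMSO stock is diluted into system solution buffer; its UV spectrum serves as reference. Membrane painted with GIT lipid, acceptor chamber holds acceptor solution buffer. Sandwich stirred for 30 min, aqueous boundary layer set to 40. Donor and acceptor UV spectra read at 250–500 nm. Permeability coefficient from the AUCs of reference, donor and acceptor. Single experiment in triplicate.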

[6] = Ratio of EC50 for human HepG2 cells to EC50 for Plasmodium falciparum K1 infected in human erythrocytes
[7] = Solubility of the compound at pH 7.4 after 18 hrs by UV spectroscopic analysis; assay type: physicochemical; conditions: buffer
Procedure, shortened: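 Kinetic solubility. A 10 mM stock is diluted 1:100 into PBS pH 7.4 and incubated 18 h at room temperature, then filtered; the filtrate is mixed 1:1 with 1-propanol. UV spectrum (250–500 nm) compared by AUC with a 1-propanol/PBS reference. Single experiment in triplicate.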

[8] = tested on: Plasmodium falciparum; assay: Antimalarial activity against chloroquine-resistant Plasmodium falciparum K1 infected in human erythrocytes assessed as reduction in parasitemia after 72 hrs by spectrophotometry; assay type: functional, organism-based; conditions: K1, 72 h
[9] = Dissociation constant, pKa of the compound; assay type: physicochemical

Row | Compound | EC50 [1] [nM] | EC50 [2] [µM] | Ratio EC50 [3] | Ratio EC50 [4] | Papp at 0.5 h [5] [×10⁻⁶ cm/s] | Ratio EC50 [6] | solubility at 18 h [7] [µM] | EC50 [8] [nM] | pKa [9]
1 | COc1ccccc1Oc1ccc2c(NCCCNCc3ccco3)ccnc2c1 | 1 | 6.5 | 66.9 | 5014 | 317 | 75 | 14.5 (≈ 5.85 µg/mL) | 87 | 9.28
2 | COc1ccc(F)cc1CNCCCNc1ccnc2cc(-c3ccc(C(C)(C)C)cc3)ccc12 | 144 | 0.62 | 11 | 4.3 | 237 | 0.4 | 32 (≈ 15.1 µg/mL) | 1590 | 9.47
3 | COc1cccc(CNCCCNc2ccnc3cc(Cc4ccc5c(c4)OCO5)ccc23)c1O | 8 | 1.14 | 6 | 135.4 | 237 | 22.7 | 32 (≈ 15.1 µg/mL) | 50 | 9.47
4 | COc1cccc(CNCCCNc2ccnc3cc(Cc4ccc(C#N)cc4)ccc23)c1O | 11 | 7.15 | 514 | 674.8 | 23 | 1.3 | 4.2 (≈ 1.9 µg/mL) | 5440 | 9.47
5 | COc1ccc(F)cc1CNCCCNc1ccnc2cc(Oc3ccc(C(C)(C)C)cc3)ccc12 | 106 | 7.2 | 26.2 | 68 | 317 | 3 | 14.5 (≈ 7.07 µg/mL) | 2780 | 9.28
6 | COc1cccc(CNCCCNc2ccnc3cc(Oc4ccc(C(C)(C)C)cc4)ccc23)c1O | 54 | 1.5 | 4.6 | 28 | 317 | 6 | 14.5 (≈ 7.04 µg/mL) | 249 | 9.28
7 | COc1ccc(Oc2ccc3c(NCCCNCc4cccc(OC)c4O)ccnc3c2)cc1 | 4 | 5.5 | 91.5 | 1347 | 317 | 15 | 14.5 (≈ 6.66 µg/mL) | 375 | 9.28
8 | c1ccc(-c2ccc3c(NCCCNCc4ccco4)ccnc3c2)cc1 | 20 | 5.92 | 6.3 | 291.6 | 237 | 46.4 | 32 (≈ 11.4 µg/mL) | 128 | 9.47
9 | Fc1ccc(Cc2ccc3c(NCCCNCc4ccco4)ccnc3c2)cc1 | 57 | 5.6 | 28.9 | 97.5 | 23 | 3.4 | 4.2 (≈ 1.64 µg/mL) | 1660 | 9.47
10 | c1coc(CNCCCNc2ccnc3cc(Cc4ccc5c(c4)OCO5)ccc23)c1 | 19 | 6.5 | 2.4 | 340.2 | 237 | 142.2 | 32 (≈ 13.3 µg/mL) | 46 | 9.47
11 | CC(C)Cc1ccc2c(NCCCNCc3ccco3)ccnc2c1 | 581 | 16 | 7.7 | 27.5 | 23 | 3.6 | 4.2 (≈ 1.42 µg/mL) | 4500 | 9.47
12 | COc1ccc(-c2ccc3c(NCCCNCc4cc(F)ccc4OC)ccnc3c2)cc1 | 96 | 5.96 | 0.3 | 62.1 | 237 | 205.5 | 32 (≈ 14.3 µg/mL) | 29 | 9.47
13 | COc1ccc(F)cc1CNCCCNc1ccnc2cc(CCc3ccccc3)ccc12 | 132 | 4.24 | 16.2 | 32.1 | 23 | 2 | 4.2 (≈ 1.86 µg/mL) | 2140 | 9.47
14 | COc1cccc(CNCCCNc2ccnc3cc(Cc4ccccc4)ccc23)c1O | 17 | 5.72 | 400.6 | 328.6 | 23 | 0.8 | 4.2 (≈ 1.8 µg/mL) | 6970 | 9.47
15 | COc1cccc(CNCCCNc2ccnc3cc(Oc4cccc(N(C)C)c4)ccc23)c1O | 10 | 7.3 | 215.1 | 765 | 317 | 4 | 14.5 (≈ 6.85 µg/mL) | 2040 | 9.28
16 | c1cc(NCCCNCc2ccc3c(c2)OCO3)c2ccc(C3CCCCC3)cc2n1 | 128 | 3.02 | 36.7 | 23.6 | 23 | 0.6 | 4.2 (≈ 1.75 µg/mL) | 4710 | 9.47
17 | CC(C)(C)c1ccc(-c2ccc3c(NCCCNCc4ccco4)ccnc3c2)cc1 | 704 | 3.15 | 0.5 | 4.5 | 237 | 9.7 | 32 (≈ 13.2 µg/mL) | 325 | 9.47
18 | COc1ccc(F)cc1CNCCCNc1ccnc2cc(Cc3ccc(C#N)cc3)ccc12 | 28 | 6.05 | 27.5 | 216.2 | 23 | 7.9 | 4.2 (≈ 1.91 µg/mL) | 770 | 9.47
19 | N#Cc1ccc(Cc2ccc3c(NCCCNCc4ccco4)ccnc3c2)cc1 | 39 | 7.91 | 9.7 | 201.9 | 23 | 20.7 | 4.2 (≈ 1.67 µg/mL) | 382 | 9.47
20 | COc1ccc(F)cc1CNCCCNc1ccnc2cc(Cc3ccccc3)ccc12 | 11 | 7.99 | 129.5 | 726.7 | 23 | 5.6 | 4.2 (≈ 1.8 µg/mL) | 1420 | 9.47
21 | Clc1ccc(Oc2ccc3c(NCCCNCc4ccco4)ccnc3c2)cc1 | 40 | 7.8 | 19.8 | 194 | 317 | 10 | 14.5 (≈ 5.91 µg/mL) | 793 | 9.28
